Calls of active or inactive are those of the source.

Series [1] in a line: Antitumor efficacy evaluated after fractionated dose of 4*100 mg/kg; NE = No effect. The series is classed as functional, organism-based. An outline of the steps: (§1)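 Male CD2F1 mice, six per group, inoculated ip with 10⁶ freshly harvested P388 cells in 0.2 mL phosphate-buffered saline. Test substance given ip either once on day 1 or daily on days 1–4; controls received solvent. Median survival time recorded per group; increase of life span expressed as percentage of control.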

The nature of series [2]: Antitumor efficacy evaluated after single dose of 316 mg/kg; NE = No effect. The series is classed as functional, organism-based. Also noted: dose 316 mg/kg. In a few lines:
as §1

Series [3] can be described thus: Lethal dose was evaluated after single intraperitoneal injection in mice. The series is classed as toxicity, organism-based. Conditions: mouse, in vivo, ip. An outline of the steps:
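Male CD2F1 mice, 6–8 weeks old, two per dose group, single ip injection. Observed 28 days for lethality and clinical signs of toxicity; approximate LD₅₀ estimated from deaths.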

A short description of series [4]: The half life at a pH 1.2. Particulars: buffer.
Series [5] can be described thus: The half life at a physiological pH.
A short description of series [6]: Antitumor efficacy evaluated after single intraperitoneal dose of 215 mg/kg; NE = No effect. The series is classed as functional, organism-based. On the set-up: dose 215 mg/kg. An outline of the steps: as §1
Series [7] is described as follows: Antitumor efficacy evaluated after single intraperitoneal dose of 68.1 mg/kg on consecutive days; NE = No effect. It counts as functional, organism-based. On the set-up: dose 68.1 mg/kg. An outline of the steps:
as §1

Take `O=P1(O)OCCCNCCN1CCCl`: the Efficacy entry in series [1] and in series [2] was “inactive” each time. The compound further registered an LD50 in series [3] of 1000 mg/kg.
Regarding `NCCCOP(=O)(O)O`, the 50% lethal dose (LD50) in series [3] was found to be 1000 mg/kg.
With `O=P1(N(CCCl)CCCl)NCCCO1` (stereo not given) [CYCLOPHOSPHAMIDE ANHYDROUS], the half-life is 33.6 h in series [4] and 158 h in series [5]. Besides, the LD50 in series [3] stood at 620 mg/kg.
Take `O=P(O)(O)OCCCNCCNCCCl`: the Efficacy entry in series [6] and in series [7] was “inactive” in each case. In series [3], the LD50 turned out to be 700 mg/kg.

As usually defined, the LD50 is the dose at which mortality reaches 50%. By half-life is commonly meant the time needed for the level to fall by half in the phase considered. A lower half-life goes with rapid decline.

The values are drawn from ChEMBL document CHEMBL1127411, “Chemical and biological evaluation of hydrolysis products of cyclophosphamide” (J Med Chem, 1994).
